Results published in PMC2911241 (Letters in drug design & discovery, 2010).

Test system: human chronic myelogenous K562 leukemia cells
Experiment: Cell proliferation analysis, K562 cells
Type: cell-based
Conditions: Homo sapiens, K562, 24 h, read-out: IC50 K562
Procedure, shortened: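 K562 cells grown in RPMI 1640 with 10% FCS, 2 mM L-glutamine, […] and penicillin/streptomycin at 37°C, 5% CO2. DMSO stocks (1 mg/mL) diluted in medium. Cells (1×10^4/well) exposed to increasing concentrations for 24 h at 37°C, then counted electronically. IC50 is 50% growth inhibition vs untreated controls. Duplicate cultures per concentration, repeated experiments, mean ± SE.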

IC50 [µM]	SMILES
> 100	C=C(Br)C(=O)Nc1c(C(=O)c2cc(OC)c(OC)c(OC)c2)oc2ccc(OC)cc12 [Compound 5b, 2-Bromo-N-[5-methoxy-2-(3,4,5-trimethoxybenzoyl)-1-benzofuran-3-yl]acrylamide]
0.032	COc1cc(C(=O)c2sc3c(C)cccc3c2NC(C)=O)cc(OC)c1OC [Compound 3y, N-[7-Methyl-2-(3,4,5-trimethoxybenzoyl)-1-benzothien-3-yl]acetamide]
0.58 ± 0.03	C=C(Br)C(=O)Nc1c(C(=O)c2cc(OC)c(OC)c(OC)c2)sc2ccccc12 [Compound 5e, 2-Bromo-N-[2-(3,4,5-trimethoxybenzoyl)-1-benzothien-3-yl]acrylamide]
0.08	COc1cc(C(=O)c2sc3cc(C)ccc3c2NC(=O)CCl)cc(OC)c1OC [Compound 3v, 2-Chloro-N-[6-methyl-2-(3,4,5-trimethoxybenzoyl)-1-benzothien-3-yl]acetamide]
0.55 ± 0.05	COc1cc(C(=O)c2sc3ccccc3c2NC(=O)CO[N+](=O)[O-])cc(OC)c1OC [Compound 4b, 2-Oxo-2-{[2-(3,4,5-trimethoxybenzoyl)-1-benzothien-3-yl]amino}ethyl nitrate]
0.7 ± 0.01	COc1cc(C(=O)c2sc3cc(C)ccc3c2NC(C)=O)cc(OC)c1OC [Compound 3u, N-[6-Methyl-2-(3,4,5-trimethoxybenzoyl)-1-benzothien-3-yl]acetamide]
0.5 ± 0.08	COc1cc(C(=O)c2sc3cc(C)ccc3c2NC(=O)CBr)cc(OC)c1OC [Compound 3w, 2-Bromo-N-[6-methyl-2-(3,4,5-trimethoxybenzoyl)-1-benzothien-3-yl]acetamide]
0.6 ± 0.02	COc1cc(C(=O)c2sc3ccccc3c2NC(=O)CCl)cc(OC)c1OC [Compound 3r, 2-Chloro-N-[2-(3,4,5-trimethoxybenzoyl)-1-benzothien-3-yl]acetamide]
25.9 ± 2.3	C=C(Br)C(=O)Nc1c(C(=O)c2cc(OC)c(OC)c(OC)c2)oc2cc(OC)ccc12 [Compound 5c, 2-Bromo-N-[6-methoxy-2-(3,4,5-trimethoxybenzoyl)-1-benzofuran-3-yl]acrylamide]

More lines, now with the values behind:

SMILES	IC50 [µM]
COc1cc(C(=O)c2oc3c(OC)cccc3c2NC(C)=O)cc(OC)c1OC [Compound 3m, N-[7-Methoxy-2-(3,4,5-trimethoxybenzoyl)-1-benzofuran-3-yl]acetamide]	48.1 ± 2.6
COc1ccc2oc(C(=O)c3cc(OC)c(OC)c(OC)c3)c(NC(=O)CBr)c2c1 [Compound 3g, 2-Bromo-N-[5-methoxy-2-(3,4,5-trimethoxybenzoyl)-1-benzofuran-3-yl]acetamide]	53.4 ± 2.6
COc1ccc2oc(C(=O)c3cc(OC)c(OC)c(OC)c3)c(NC(=O)CCl)c2c1 [Compound 3f, 2-Chloro-N-[5-methoxy-2-(3,4,5-trimethoxy-benzoyl)-1-benzofuran-3-yl]acetamide]	60.9 ± 2.4
COc1cc(C(=O)c2oc3ccccc3c2NC(=O)CCl)cc(OC)c1OC [Compound 3b, 2-Chloro-N-[2-(3,4,5-trimethoxybenzoyl)-1-benzofuran-3-yl]acetamide]	45.8 ± 1.5
COc1ccc2oc(C(=O)c3cc(OC)c(OC)c(OC)c3)c(NC(C)=O)c2c1 [Compound 3e, N-[5-Methoxy-2-(3,4,5-trimethoxybenzoyl)-1-benzofuran-3-yl]acetamide]	58.1 ± 1.3
COc1cc(C(=O)c2oc3ccccc3c2NC(C)=O)cc(OC)c1OC [Compound 3a, N-[2-(3,4,5-Trimethoxybenzoyl)-1-benzofuran-3-yl]acetamide]	> 100
COc1cc(C(=O)c2oc3c(OC)cccc3c2NC(=O)CCl)cc(OC)c1OC [Compound 3n, 2-Chloro-N-[7-methoxy-2-(3,4,5-trimethoxybenzoyl)-1-benzofuran-3-yl]acetamide]	82.7 ± 5.6
COc1cc(C(=O)c2sc3c(C)cccc3c2NC(=O)CBr)cc(OC)c1OC [Compound 3aa, 2-Bromo-N-[7-methyl-2-(3,4,5-trimethoxybenzoyl)-1-benzothien-3-yl]acetamide]	0.49 ± 0.08
